Results gathered from unrelated publications.
Each line is one published result; the experiments were not run side by side.
Target: Tyrosine-protein kinase JAK2 (JAK2, Homo sapiens, UniProt O60674)
Observed: enzyme activity
Mode: inhibitor

SMILES	technique	tested at	remaining activity
O=C(NCCCNc1nc(Nc2cccc(CN3CCOCC3)c2)ncc1C1CC1)C1CCC1	radiometric	1 µM	46%
CC(C)(O)[C@H]1CC[C@H](Nc2ccc3ncc(-c4cccc(C(F)(F)F)c4)n3n2)CC1		1 µM	24.8%
COc1cc(Cl)c(C(=O)N[C@@H](CN[C@H]2CC[C@@H](N)CC2)Cc2ccc(C#N)cc2)cc1-c1ccc(CN[C@H](C)c2ccc(C)cc2)o1		1 µM	104%
CC(C)(C)c1nc2c(s1)c1nc(N)ncc1c1ccc(NS(=O)(=O)c3c(F)cccc3F)c(F)c12	radiometric	1 µM	85%
Cc1ccc(C(=O)Nc2ccc(CN3CCN(C)CC3)c(C(F)(F)F)c2)cc1C#Cc1cnc2cccnn12		23.5 nM	58%
Cc1cnc(NC2CCOCC2)nc1-n1cnc(C(=O)NC(CN)c2cc(F)cc(Cl)c2)c1 (stereo not shown)	radiometric	1 µM	104%
Cn1c(=O)n(-c2ccc(C(C)(C)C#N)cc2)c2c3cc(-c4cnc5ccccc5c4)ccc3ncc21		10 µM	24%
O=C(Nc1cccc(Nc2ncc(Br)c(NCCc3cnc[nH]3)n2)c1)N1CCCC1	radiometric	1 µM	24%
COc1cc(Nc2cnc(C#N)c(O[C@H](C)CN(C)C)n2)ncc1-c1cnn(C)c1	radiometric	10 µM	41%
Cc1nn(CC(F)(F)F)cc1Nc1ncc(Br)c(NCc2ccc(S(N)(=O)=O)cc2)n1	radiometric	1 µM	70%
O=C(Nc1cnn(-c2csc(C(=O)NC3COC3)c2)c1)Nc1c(F)cccc1Cl		5 µM	96.5%
Oc1cccc(-c2nc(N3CCOCC3)c3oc4ncccc4c3n2)c1		10 µM	93%
Brc1cnc(Nc2cccc(CN3CCOCC3)c2)nc1NCCc1c[nH]cn1	radiometric	1 µM	6%
CC(C)(C)c1nc(-c2cccc(NS(=O)(=O)c3c(F)cccc3F)c2F)c(-c2ccnc(N)n2)s1	radiometric	1 µM	90%
CN1CCc2cc(Nc3ncc(C4CC4)c(NCCCNC(=O)C4CCC4)n3)ccc2C1	radiometric	1 µM	44%
O=C(Nc1cnn(-c2csc(C(=O)NC3COC3)c2)c1)Nc1ccccc1Cl		5 µM	98.2%
